Experimental data from ChEMBL document CHEMBL5329223, “Newly synthesized 6-substituted piperazine/phenyl-9-cyclopentyl containing purine nucleobase analogs act as potent anticancer agents and induce apoptosis via inhibiting Src in hepatocellular carcinoma cells” (RSC Med Chem, 2023).
The source made the active and inactive calls. The calls are words filed in the database; no cut-off is given here.

How the values were obtained:
Huh-7 [1] = test: Cytotoxicity against human Huh-7 cells assessed as cell growth inhibition incubated for 72 hrs by SRB assay; type: functional, cell-based; details: for IC50: Huh-7, 72 h
Summary of the method: (§1)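 Cells seeded at 1000–3000 per well, treated after 24 h with 2.5–40 μM (40, 20, 10, 5, 2.5 μM) for 72 h, in duplicate or triplicate; DMSO negative control. Fixed with 10% TCA 1 h at 4 °C, stained with 0.4% SRB in 1% acetic acid, dye solubilized in 10 mM TBS, A515 read; OD normalized to DMSO control, IC50 from growth-inhibition curves.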

HCT-116 = test: Cytotoxicity against human HCT-116 cells assessed as cell growth inhibition incubated for 72 hrs by SRB assay; type: functional, cell-based; details: for IC50: HCT-116, 72 h; summary of the method: as §1
HepG2 = test: Cytotoxicity against human HepG2 cells assessed as cell growth inhibition incubated for 72 hrs by SRB assay; type: functional, cell-based; details: HepG2, 72 h; summary of the method: as §1
Hep 3B2 = test: Cytotoxicity against human Hep3B cells assessed as cell growth inhibition incubated for 72 hrs by SRB assay; type: functional, cell-based; summary of the method: as §1
PLC = test: Cytotoxicity against human PLC cells assessed as cell growth inhibition incubated for 72 hrs by SRB assay; type: functional, cell-based; summary of the method: as §1
Mahlavu [2] = test: Cytotoxicity against human Mahlavu cells assessed as cell growth inhibition incubated for 72 hrs by SRB assay; type: functional, cell-based; summary of the method: as §1
[3] = Cytotoxicity against human FOCUS cells assessed as cell growth inhibition incubated for 72 hrs by SRB assay; type: functional, cell-based; summary of the method: as §1
SNU-475 = test: Cytotoxicity against human SNU-475 cells assessed as cell growth inhibition incubated for 72 hrs by SRB assay; type: functional, cell-based; details: SNU-475, 72 h; summary of the method: as §1
SNU-182 = test: Cytotoxicity against human SNU-182 cells assessed as cell growth inhibition incubated for 72 hrs by SRB assay; type: functional, cell-based; details: for IC50: SNU-182, 72 h; summary of the method: as §1
SNU-387 = test: Cytotoxicity against human SNU-387 cells assessed as cell growth inhibition incubated for 72 hrs by SRB assay; type: functional, cell-based; details: SNU-387, 72 h; summary of the method: as §1
SNU-398 = test: Cytotoxicity against human SNU-398 cells assessed as cell growth inhibition incubated for 72 hrs by SRB assay; type: functional, cell-based; details: SNU-398, 72 h; summary of the method: as §1
SNU-423 = test: Cytotoxicity against human SNU-423 cells assessed as cell growth inhibition incubated for 72 hrs by SRB assay; type: functional, cell-based; details: SNU-423, 72 h; summary of the method: as §1
SNU-449 = test: Cytotoxicity against human SNU-449 cells assessed as cell growth inhibition incubated for 72 hrs by SRB assay; type: functional, cell-based; details: SNU-449, 72 h; summary of the method: as §1
MCF7 = test: Cytotoxicity against human MCF7 cells assessed as cell growth inhibition incubated for 72 hrs by SRB assay; type: functional, cell-based; details: for IC50: MCF7, 72 h; summary of the method: as §1
Huh-7 [4] = test: Cytotoxicity against human Huh-7 cells assessed as cell growth inhibition at 0.625 to 5 uM measured upto 72 hrs by RT-CES analysis; type: functional, cell-based; details: dose 0.625-5 µM
Summary of the method: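 Huh7 cells, 2000 per well, treated 24 h after seeding alongside DMSO control; cell index from impedance recorded every 30 min; plots for each concentration normalized to DMSO-treated cells.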

Huh-7 [5] = test: Induction of morphological changes in human Huh-7 cells assessed as horseshoe-like condensed nuclei at 5 uM incubated for 72 hrs by Hoechst 33258 dye based microscopy; type: functional, cell-based
Summary of the method: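 Huh7 cells on coverslips (50 000 per well) given 5 μM or DMSO 24 h after seeding for 72 h; permeabilized with ice-cold methanol 10 min, Hoechst 33258 stain 5 min in the dark, imaged by fluorescence microscopy with 40× objective.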

Huh-7 [6] = test: Induction of cell cycle arrest in human Huh-7 cells assessed as increase in accumulation of cells at subG1 phase at 5 uM incubated for 72 hrs by PI staining based flow cytometry; type: functional
Summary of the method: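 Huh7 and Mahlavu cells serum-starved 24 h to synchronize, then given 5 μM or DMSO in fresh growth medium for 72 h. Trypsinized, fixed in ice-cold 70% ethanol at least 3 h at −20 °C, PI-stained with a cell cycle kit, analyzed by flow cytometry for SubG1.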

Huh-7 [7] = test: Induction of apoptosis in human Huh-7 cells assessed as increase in PARP-1 cleavage at 5 uM incubated for 72 hrs by Western blot analysis; type: functional, cell-based
Summary of the method: (§2)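 Huh7 cells (300 000 per dish) treated 24 h after seeding with 5 μM or DMSO for 72 h. Immunoblot for PARP-1, phospho-Src Tyr416, Src, Rb, phospho-Rb Ser807/811, Cdk2; calnexin and actin as loading controls.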

Huh-7 [8] = test: Upregulation of intracellular ATP level in human Huh-7 cells at 5 uM incubated for 72 hrs by Kinase Glo assay; type: functional, cell-based
Summary of the method: (§3)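 Huh7 and Mahlavu cells grown 24 h, then treated with 5 μM for 72 h. Lysates protein-normalized by Bradford; ATP read by Kinase-Glo Plus luminescence per kit protocol. Staurosporine positive control, DMSO negative control.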

Mahlavu [9] = test: Upregulation of intracellular ATP level in human Mahlavu cells at 5 uM incubated for 72 hrs by Kinase Glo assay; type: functional, cell-based; summary of the method: as §3
[10] = target: Proto-oncogene tyrosine-protein kinase Src (Homo sapiens) (UniProt P12931); test: Inhibition of Src activation in human Huh-7 cells assessed as decrease in phosphorylated Src level at 5 uM incubated for 72 hrs by Western blot analysis; type: cell-based; summary of the method: as §2
Proto-oncogene tyrosine-protein kinase Src (Homo sapiens), sequence (P12931 2-536 limits assumed): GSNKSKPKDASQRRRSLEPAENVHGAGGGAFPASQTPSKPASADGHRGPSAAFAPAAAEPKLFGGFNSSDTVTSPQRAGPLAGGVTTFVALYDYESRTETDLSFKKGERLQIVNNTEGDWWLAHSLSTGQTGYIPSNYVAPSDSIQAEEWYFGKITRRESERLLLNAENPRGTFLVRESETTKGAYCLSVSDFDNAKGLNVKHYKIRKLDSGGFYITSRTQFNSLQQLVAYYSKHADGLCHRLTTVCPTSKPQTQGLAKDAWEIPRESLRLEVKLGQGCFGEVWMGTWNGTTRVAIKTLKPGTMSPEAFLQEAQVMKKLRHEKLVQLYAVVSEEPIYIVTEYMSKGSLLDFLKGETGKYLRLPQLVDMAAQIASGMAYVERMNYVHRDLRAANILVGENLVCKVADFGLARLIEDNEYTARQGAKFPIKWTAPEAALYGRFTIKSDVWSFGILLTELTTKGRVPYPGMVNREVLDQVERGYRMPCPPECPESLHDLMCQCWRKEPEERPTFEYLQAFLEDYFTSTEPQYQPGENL

| Compound | IC50 (Huh-7 [1]) [µM] | IC50 (HCT-116) [µM] | IC50 (HepG2) [µM] | IC50 (Hep 3B2) [µM] | IC50 (PLC) [µM] | IC50 (Mahlavu [2]) [µM] | IC50 [3] [µM] | IC50 (SNU-475) [µM] | IC50 (SNU-182) [µM] | IC50 (SNU-387) [µM] | IC50 (SNU-398) [µM] | IC50 (SNU-423) [µM] | IC50 (SNU-449) [µM] | IC50 (MCF7) [µM] | further results |
| --- | --- | --- | --- | --- | --- | --- | --- | --- | --- | --- | --- | --- | --- | --- | --- |
| Nc1nc(F)nc2c1ncn2[C@@H]1O[C@H](CO)[C@@H](O)[C@@H]1O [FLUDARABINE] | 24.4 | 8.3 | 17 | 27.8 | 41.7 | 14.2 | 13.7 | 41.5 | 37.2 | 33.8 | 0.2 | 32.6 | 25.1 |  |  |
| COc1ccc(S(=O)(=O)N2CCN(c3ncnc4c3ncn4C3CCCC3)CC2)cc1 | 7.1 | 10.4 | 2.7 | 71.8 | 84.6 | 9 | 10.1 | 57.5 |  | 15.8 | 6.9 | 6.8 | 20 | 8.6 | growth inhibition (GI) (SNU-182): inactive |
| O=S(=O)(c1ccc(Cl)cc1)N1CCN(c2ncnc3c2ncn3C2CCCC2)CC1 | 34.4 | 44.8 |  |  |  |  |  |  |  |  |  |  |  | 10.5 |  |
| Cc1ccc(N2CCN(c3ncnc4c3ncn4C3CCCC3)CC2)cc1 | 1.4 | 1.9 | 0.9 | 3.1 | 20.7 | 4.2 | 5 | 17.7 | 61 | 88 | 1.9 | 17.5 | 17 | 6.4 |  |
| Fc1ccc(N2CCN(c3ncnc4c3ncn4C3CCCC3)CC2)cc1 | 1.5 | 1.6 | 0.5 | 4.3 | 6 | 7 | 1.5 | 7 | 41 | 26 | 1 | 16 | 3.3 | 9.1 | growth inhibition (GI) (Huh-7 [4]): Active; Activity (Huh-7 [5]): Active; Activity (Huh-7 [6]): Active; Activity (Huh-7 [7]): Active; Activity (Huh-7 [8]): inactive; Activity (Mahlavu [9]): inactive |
| O=S(=O)(c1ccccc1)N1CCN(c2ncnc3c2ncn3C2CCCC2)CC1 | 13.1 | 12 |  |  |  |  |  |  |  |  |  |  |  | 11.2 |  |
| Cc1ccc(S(=O)(=O)N2CCN(c3ncnc4c3ncn4C3CCCC3)CC2)cc1 | 49 | 197 |  |  |  |  |  |  |  |  |  |  |  | 171 |  |
| CC(C)c1ccc(S(=O)(=O)N2CCN(c3ncnc4c3ncn4C3CCCC3)CC2)cc1 | 14.7 | 11.5 |  |  |  |  |  |  |  |  |  |  |  | 17.2 |  |
| FC(F)(F)Oc1ccc(-c2ncnc3c2ncn3C2CCCC2)cc1 | 15.1 | 26.3 |  |  |  |  |  |  |  |  |  |  |  | 24 |  |
| O=S(=O)(c1ccc(C(F)(F)F)cc1)N1CCN(c2ncnc3c2ncn3C2CCCC2)CC1 | 12.3 | 32.4 |  |  |  |  |  |  |  |  |  |  |  | 12.7 |  |
| Clc1ccc(-c2ncnc3c2ncn3C2CCCC2)cc1 | 15.6 |  |  |  |  |  |  |  |  |  |  |  |  |  | growth inhibition (GI) (HCT-116): inactive; growth inhibition (GI) (MCF7): inactive |
| OC[C@H]1O[C@@H](n2cnc3c2N=CNC[C@H]3O)C[C@@H]1O |  |  |  |  |  |  |  |  |  |  |  |  |  |  | growth inhibition (GI) (Huh-7 [1]): inactive; growth inhibition (GI) (HCT-116): inactive; growth inhibition (GI) (MCF7): inactive |
| c1ccc(-c2ncnc3c2ncn3C2CCCC2)cc1 | 12.8 | 13.9 |  |  |  |  |  |  |  |  |  |  |  | 15.7 |  |
| O=S(=O)(c1ccc(Br)cc1)N1CCN(c2ncnc3c2ncn3C2CCCC2)CC1 | 8 | 8.4 | 6.3 | 4.3 | 9.2 | 20.5 | 15.9 | 9 | 60.6 | 15.9 | 4 | 10.5 | 8.5 | 6.5 |  |
| CC(C)(C)c1ccc(-c2ncnc3c2ncn3C2CCCC2)cc1 | 6.3 | 6.6 | 2.7 | 6.7 | 3.4 | 4 | 2 | 12.3 | 12.2 | 2 | 1.8 | 4 | 6.9 | 12.6 |  |
| COc1ccc(N2CCN(c3ncnc4c3ncn4C3CCCC3)CC2)cc1 | 1.3 | 5 | 0.3 | 0.3 | 9.3 | 0.6 | 2.6 | 13 | 13 | 38 | 0.3 | 15 | 2 | 1 | growth inhibition (GI) (Huh-7 [4]): Active; Activity (Huh-7 [5]): Active; Activity (Huh-7 [6]): Active; Activity (Huh-7 [7]): Active; Activity (Huh-7 [8]): inactive; Activity (Mahlavu [9]): inactive |
| Brc1ccc(-c2ncnc3c2ncn3C2CCCC2)cc1 | 16 |  |  |  |  |  |  |  |  |  |  |  |  | 56.1 | inhibition (HCT-116): inactive |
| Clc1ccc(N2CCN(c3ncnc4c3ncn4C3CCCC3)CC2)cc1 | 0.1 | 0.6 | 0.01 | 0.4 | 19.3 | 4 | 2 | 12.3 | 12.2 | 2 | 1.8 | 4 | 6.9 | 4.1 | growth inhibition (GI) (Huh-7 [4]): Active; Activity (Huh-7 [5]): Active; Activity (Huh-7 [6]): Active; inhibition [10]: Active; Activity (Huh-7 [8]): inactive; Activity (Mahlavu [9]): inactive |
| O=S(=O)(c1ccc(F)cc1)N1CCN(c2ncnc3c2ncn3C2CCCC2)CC1 | 9 | 12 | 4.8 | 6.1 | 15.4 | 11.4 | 12.6 | 21.6 | 47.9 | 11.1 | 8 | 9.5 | 16.3 | 5.2 |  |
| COc1ccc(-c2ncnc3c2ncn3C2CCCC2)cc1 | 10.6 | 39 |  |  |  |  |  |  |  |  |  |  |  | 19.5 |  |
| Clc1ccc(N2CCN(c3ncnc4c3ncn4C3CCCC3)CC2)cc1Cl | 0.04 | 0.04 | 0.02 | 0.03 | 7 | 0.1 | 0.5 | 2.5 | 65 | 20 | 0.2 | 9.9 | < 0.1 | 0.16 |  |
| FC(F)(F)c1ccc(-c2ncnc3c2ncn3C2CCCC2)cc1 | 29.8 | 6 |  |  |  |  |  |  |  |  |  |  |  | 20.3 |  |
| Nc1nc(Cl)nc2c1ncn2[C@H]1C[C@H](O)[C@@H](CO)O1 [CLADRIBINE] | 0.6 | < 0.1 | 0.4 | 0.1 | 9.1 | < 0.1 | < 0.1 | 2.5 | 23.3 | 7.1 | < 0.1 | 6.7 | 37.3 |  |  |
| Fc1ccc(-c2ncnc3c2ncn3C2CCCC2)cc1 | 6.7 | 6.1 |  |  |  |  |  |  |  |  |  |  |  | 15.6 |  |
| Cc1ccc(-c2ncnc3c2ncn3C2CCCC2)cc1 | 23.8 | 22.4 |  |  |  |  |  |  |  |  |  |  |  | 17.7 |  |
| CN[C@@H]1C[C@H]2O[C@@](C)([C@@H]1OC)n1c3ccccc3c3c4c(c5c6ccccc6n2c5c31)C(=O)NC4 |  |  |  |  |  |  |  |  |  |  |  |  |  |  | Activity (Huh-7 [8]): inactive; Activity (Mahlavu [9]): inactive |
